Bioassay records (PubChem)
Rows were chosen to be rich in hits. Some 5.5% of all compounds tested hit in one or more screens of this group.
STAT3 inh – STAT3 signaling inhibition; 0.89% of 190,000 active; inhibition, % at 5.5 µM; U3A cells, IL-6 STAT3-luciferase reporter, luminescence; host cell line lacks STAT1;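 active = inhibition above the mean inhibition across all screened compounds plus 3 SD, cut at about 44% in these data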;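 also: 0% = DMSO only wells and 100% = 100 µM nifuroxazide control wells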
STAT1 blocker – reduces IFN-gamma driven STAT1 reporter signal | NIH 3T3 STAT1-luciferase reporter, luminescence | 0.35% of 200,000 active | AID 920 | inhibition, % at 5.5 µM;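 active = inhibition above a set limit, the mean inhibition across all tested compounds plus 3 SD, cut at about 34% in these data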;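 also: 0% = IFN-gamma with DMSO and 100% = IFN-gamma with 300 µM nifuroxazide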
HSV replic up – increases HSV replication in cells; 0.005% of 220,000 active; maximum fold increase; HSV replication augmentation in cells, fold increase; in the data active = maximum fold increase above about 1.5; tested in PC3 cells
STAT3 activator – increases IL-6 driven STAT3 reporter signal. U3A cells, IL-6 STAT3-luciferase reporter, luminescence; 100% = signal with IL-6 EC80 alone. activation (% of control), % at 5.6 µM. 0.91% of 190,000 active;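 active = activation above the screen-wide mean of compound activation plus 3 SD, cut at about 130% in these data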;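 also: 0% = background luminescence of wells with medium and substrate only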
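Test system: human U3A cells carrying STAT3-luciferase construct; control set: IL-6-only wells as 100% reference; timing: compound pre-incubation 1 h before IL-6, then 6 h stimulation at 37 °C; also added: IL-6 stimulus at 33 ng/mL final; evaluation: % activation versus median of IL-6-stimulated wells; detection: reporter luminescence signal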
STAT1 act – increases IFN-gamma driven STAT1 reporter signal; NIH 3T3 STAT1-luciferase reporter, luminescence; 100% = IFN-gamma alone, no compound; activation (% of control), % at 5.5 µM; 2.6% of 200,000 active;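 active = activation above the screen-wide mean activation plus 3 SD, cut at about 130% in these data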;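 also: raw ratio to IFN-gamma control signal so 100% means no change and 0% no light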
Cl transport mod – modulators of human KCC2 chloride dependent transport. Q9H2X9. KCC2 cells, thallium flux FluoZin-2 fluorescence. B-score of Tl+ flux slope (higher = more flux/activation; lower = inhibition) at 10 µM. 2.2% of 190,000 active. AID 1456;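 active = thallium flux slope and its plate-corrected score both differing from the plate sample mean at a set confidence after two filtering rounds, in either direction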;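 also: slope of fluorescence scaled to starting intensity during 10 to 20 s after thallium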
STAT1 act conf – STAT1 activation, confirmation assay. 97% of 1,200 active. shares compounds with STAT1 act. AID 1262. activation (% of control), % at 5.7 µM. NIH 3T3 STAT1-luciferase reporter, IFN-gamma potentiation, luminescence; 100% = IFN-gamma EC80 alone, no compound;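 active = activation above a set limit carried over from the earlier primary STAT1 screen, cut at about 140% in these data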;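 also: simple ratio to median IFN-gamma plus DMSO wells so 0% means no light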
NFkB act STAT1ct – activates NF-kappaB, counter-screen to STAT1 activators; activation (% of control), % at 5.7 µM; HEK293T NF-kB luciferase reporter, TNF-alpha stimulated, luminescence; 100% = TNF-alpha with vehicle only; shares compounds with STAT1 act; 43% of 1,200 active; AID 1306;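 active = activation above the mean of solvent-only control wells plus 3 SD, set per campaign, cut at about 130% in these data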;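 also: TNF-alpha given at a submaximal dose yielding about 80% of full reporter signal; values are well signal over median control so 100% means no change and 0% no light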
STAT3 act STAT1c – human STAT3 activation in STAT1 activator counter-screen; shares compounds with STAT1 act; U3A cells STAT3-luciferase reporter, IL-6, luminescence; cells lack STAT1; 100 = IL-6 alone, no compound effect; activation (% of control), % at 5.7 µM; 46% of 1,200 active;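 active = activation above the solvent-only control well mean plus 3 SD, set per plate batch, cut at about 110% in these data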;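 also: 0% = no luminescence and 100% = median IL-6 plus DMSO wells; higher means more STAT3 reporter activation so hits are non-selective activators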
Active calls of the source: *; i = inactive; · = no result shown.

SMILES	STAT3 inh	STAT1 blocker	HSV replic up	STAT3 activator	STAT1 act	Cl transport mod	STAT1 act conf	NFkB act STAT1ct	STAT3 act STAT1c
O=C(NC(=S)Nc1ncccn1)c1ccc(Cl)cc1Cl	-10	-80	i	111	174*	0.9	218*	131	110
COc1ccc(CNCC(O)(c2ccc(F)cc2)c2ccc(F)cc2)cc1	3	7	i	99	93	-0.94	·	·	·
O=C(Nc1ccc2c(c1)CCC2)c1ccccc1F	27	-87	i	78	179*	-1.1	222*	123	97
CS(=O)(=O)N(CC(=O)N1CCCCCC1)c1ccc(Br)cc1	0	2	i	103	99	0.91	·	·	·
Cc1ccccc1/C=C1\CCCc2ccccc2C1=O	8	-63	i	92	158*	0.12	195*	137*	110
CCN(CC)CCCn1c(=S)[nH]c2ncccc2c1=O	-10	6	i	108	95	1.2	·	·	·
COc1ccc(Oc2c(Cl)cnn(-c3ccc(C)cc3)c2=O)cc1	15	1	i	96	99	·	·	·	·
CCc1ccc(NC(=O)N(C2CCCCC2)C(C)c2cccnc2)cc1 (centres undefined)	0	-1	i	105	101	-0.023	·	·	·
Cc1ccc(NC(=O)CSc2ccccn2)cc1S(=O)(=O)N1CCOCC1	4	1	i	103	98	0.15	·	·	·
Cc1occc1C(=O)Nc1nnc(-c2cccs2)s1	-8	-63	i	112	157*	2	194*	131	112*
Cc1ccc(/C(N)=N/OC(=O)c2ccc(C)cc2Cl)cc1	41	-72	i	67	164*	-1.4	207*	97	81
COCCN1Cc2cccc(C(=O)NC(C)c3cccs3)c2C1=O (centres undefined)	4	6	i	102	95	·	·	·	·
CCC(Sc1ncnc2c1nnn2-c1ccc(F)cc1)C(=O)OC (centres undefined)	4	-19	i	97	117	·	·	·	·
O=c1c2ccccc2cnn1-c1ccc(Br)cc1	-34	-58	i	128	152*	-0.6	214*	142*	141*
CCOC(=O)CSc1nc2cc3c(cc2cc1C#N)OCCO3	-7	-78	i	108	174*	·	293*	143*	123*
CCN(CC)c1ccc(/C=N/NC(=O)Nc2ccccc2)cc1	-13	-71	i	116	162*	·	173*	134*	123*
Cc1noc(NC(=O)c2c(-c3c(Cl)cccc3Cl)noc2C)c1[N+](=O)[O-]	·	·	i	·	·	·	·	·	·
COc1ccccc1CN(Cc1nc2ccccc2c(=O)[nH]1)C(=O)Nc1ccc(C)cc1	10	-3	i	92	103	·	·	·	·
CC(=O)Nc1nc2ccc(-c3nc4ccccc4o3)cc2s1	12	-73	i	93	167*	-0.37	200*	135*	115*
CCC(N=c1cc(-c2ccc(OC)cc2)oc2ccc(C)cc12)C(=O)O (centres undefined)	4	-72	i	100	164*	-0.03	137*	120	99
O=C(Nc1cccc([N+](=O)[O-])c1)c1ccncc1	-3	-8	i	105	107	-0.18	·	·	·
Cc1ccc(-c2noc(-c3cccs3)n2)cc1	27	-56	i	82	154*	0.15	220*	112	111*
Cc1cccc(/N=C/c2c(O)[nH]c3ccccc23)n1	-8	-64	i	111	158*	·	171*	112	124*
O=C1c2ccccc2S(=O)(=O)N1CC1CC(c2ccccc2Cl)=NO1 (centres undefined)	-4	-67	i	107	161*	-0.39	198*	129	126*
